System: MS2 coat protein
Experiment: apparent Kd, MS2 coat protein; higher = weaker binding; RNA-MaP array; FMN 200 µM where present
Outline: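 The apparent Kd is reported as the median of filtered per-cluster binding-curve fits. To get these curves, designs transcribed by stalled E. coli RNA polymerase on Illumina sequencing-chip clusters were titrated with SNAP-549-labelled MS2 coat protein from 0.7 or 1.5 nM, doubling to 3 µM. Titrations were run without and then with constant ligand in 100 mM Tris-HCl pH 7.5, 80 mM KCl, 4 mM MgCl2, BSA, DTT, yeast tRNA and Tween-20, and green signal was normalised to red-channel RNA signal and control-cluster median Fmax.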

[1] = designed as: ON switch for flavin mononucleotide, no ligand
[2] = ligand present: flavin mononucleotide, designed as: ON switch for flavin mononucleotide
[3] = designed as: OFF switch for flavin mononucleotide, no ligand
[4] = ligand present: flavin mononucleotide, designed as: OFF switch for flavin mononucleotide

| Sequence | apparent Kd [1] | apparent Kd [2] | apparent Kd [3] | apparent Kd [4] |
| --- | --- | --- | --- | --- |
| GUAGCAUACCGAGGAUAUCUAUAUAAUAAACAAACAUGAGGAUCACCCAUGUGGCGAAAGCCAAGGGAGAAGGCGGAAUGCUAC | 35.6 nM | 22.1 nM |  |  |
| GCCAUCACAUGAGGAUAUGCUCCCGUUUCGGGAGCAGAAGGCAUGUCAUAAGACAUGAGGAUCACCCAUGUAGUUAAGAUGGCA | 375 nM | 13.3 nM |  |  |
| CUGAGUAGUCAGGAUAUGCUGUACAAAAGUACAGCAGAAGGGAUUACAUGAGGAUCACCCAUGUUUUCUUCAUG |  |  | 56.1 nM | 137 nM |
| CAAAUCUGAGGAUAUCGAUAUUUGUACAUGAGGAUCACCCAUGUCCUAUUUAUAAAAUCCCGAGAAGGCAGUGUAU |  |  | 14.6 nM | 22.9 nM |
| AUAAGCUCGUCAGGAUAUGCGACACUGUUUCUGCAGUGUGGUAUGAUCACAUGAGGAUCACCCAUGUAGAAGGGACGAGCUUAU |  |  | 6.66 nM | 13.9 nM |
| CAUCAGGUACGAGGAUAUCCGCGAUCUCUUCGAGGAGAAGGCGUACAUGAGGAUCACCCAUGUGGGCGAGGCAGACGAAGUCUG |  |  | 96.3 nM | 60.9 nM |
| UUCCUCGUUGUGAGGAUAUCGUCCUCUUUUUGUUACGAGAAGGCACAUGAGGAUCACCCAUGUUUCUUGAUGUU |  |  | 16.7 nM | 42.3 nM |
| GCAGUAAAUAAAUGCACAUGAGGAUCACCCAUGUGGGAGGCACAGGAUAUCGCAUCAUAGCGGUGCGAGAAGGGUGAUAAUCUC | 346 nM | 72.3 nM |  |  |
| CGCUGGAUCGAGAAGGCCAUGUGGGACGCGAGCAGUGAUGUUAGGACAUGGAGGAUAUCGAACAUGAGGAUCACCCAUGUAACC | 438 nM | 25.5 nM |  |  |
| GGUGCAGUGUAGAAGGCAGAUCUGAUUCAGAUCUGAGGAUAUACAUGAGGAUCACCCAUGUUAUGCACCAGCACGAGAGUGCAA |  |  | 6.28 nM | 8.76 nM |
| AAUAUGAGCUGGAAUAUAAACCUGACAUGAGGAUCACCCAUGUAGGAUAUCAGCACGAUAAGUGCUGAGAAGGACAACCAGCUC |  |  | 14 nM | 14.5 nM |
| GUUAAACAUGAGGAUCACCCAUGUAAGGAUAUGCUGCGGUCGCGCUGACGUGACUGCAGCAGAAGGUACAAAUG |  |  | 105 nM | 66.9 nM |
| AGAUGACAAAGUCAUCUCGCUUUGACAUGAGGAUCACCCAUGUAGGAUAUAUUACUCAAAGAGUAAUAGAAGGACAUGUGUCUU |  |  | 37.2 nM | 104 nM |
| UUAUUUUGUCAAGGAUAUGUAGUAUUGAUCUGAAAACAUGAGGAUCACCCAUGUAUAUGGUGGGAACAGAAGGUGAAUGUUGAA |  |  | 658 nM | 845 nM |
| UCCGAGUGAGGAUAUUGGAGUUGGUGCACUGCACAUAGGGUUAAGAAGGCACAUGAGGAUCACCCAUGUUACGU |  |  | 41.3 nM | 40.9 nM |
| AUAGCAUACCGAGGAUAUUCAUAUAAUAAAUAAACAUGAGGAUCACCCAUGUGGCGAAAGCCUAGGGAGAAGGCGGAAUGCUAU | 204 nM | 24.1 nM |  |  |
| GAGGAACAUGAGGAUCACCCAUGUGAGGAUAUGCAUAGCGAGGUAGUAGAAGUUGAAUGCAGAAGGUACACGGA |  |  | 36 nM | 30.3 nM |
| CCUCGACAUGAGGAUCACCCAUGUCAGGAUAUUGUGUUUCGGGUUUUUUACCGUUAGGCAAGAAGGGAUGUGUG |  |  | 29.2 nM | 40.2 nM |
| ACUAUACGAGGAUAUACUGUCGGGCCUCGGACAUAAAUAAGACAUGAGGAUCACCCAUGUAGAAGGCGUUUACU |  |  | 25.6 nM | 46 nM |

| Sequence | apparent Kd [1] | apparent Kd [2] | apparent Kd [3] | apparent Kd [4] |
| --- | --- | --- | --- | --- |
| CUAUUGUGAGGAUAUCAGGUGUGCUAGCGUACUGGUACAUCUGAGAAGGCACAUGAGGAUCACCCAUGUUUCUU |  |  | 19.3 nM | 56.2 nM |
| GUUCUCGGAGGAUAUACACAGUGAGAACCCGCGCAAGCGGGACAUGAGGAUCACCCAUGUAGAAGGUCGAGCAA |  |  | 70.2 nM | 170 nM |
| ACUAAAGAAGGAUAUACUAACGAACCUCAAACAUAGAUAAAACAUGAGGAUCACCCAUGUAGAAGGUCUAGACU |  |  | 31.7 nM | 39.6 nM |
| AGCGGAUAACAGUAGGAUAUGGCCAACGCCACAUGAGGAUCACCCAUGUCGUACCGGCACCUGGACUAGAAGGACUGCCUCCCGC | 30.8 nM | 14.5 nM |  |  |
| UGUUGUUCAGGAUAUGAUGUAUAAUACAUGAGGAUCACCCAUGUAGAUCCUGAAUUAACGUCAGAAGGGAAUGUUG |  |  | 15.1 nM | 17 nM |
| AUCAGCUCGUCAGGAUAUACGUCACUGCGUCAGCAGUGUGGUAAGAUCACAUGAGGAUCACCCAUGUAGAAGGGACGAGCUGGU |  |  | 14.4 nM | 239 nM |
| UGAUCUAUGUAGAAGGCCCAUAUCUAUAUUUAGGGAGGAUAUACAUGAGGAUCACCCAUGUAUAGAGCUAGUGGACUGGUCACC |  |  | 37.7 nM | 48.1 nM |
| GUUGUGUAUGUAGGAUAUGCGAAGCAAAGCUUCGCAGAAGGACAUGAGGAUCACCCAUGUAUUGCAGCCUGCAAUCAGGCUGCU |  |  | 41.6 nM | 175 nM |
| UUUAAUAUUAUAGGAUAUGGAUACGAUACGUAUCCAGAAGGGUGAUUAAACUAUAAUCUAUACAUGAGGAUCACCCAUGUUUAU | 212 nM | 44.7 nM |  |  |
| CCUCUACAUGAGGAUCACCCAUGUGAGGAUAUGCGAGGCGCGCUCGAUGAGCGCGCCGGUAGAAGGCAUGUGGU |  |  | 23.2 nM | 49.9 nM |
| AUUUAUGGCCAGAAGGACAUGAGGAUCACCCAUGUAGGAUAUGGACGAUUUUGCUUGGCGGUUCGUUUAGGAAGCACCGGUGGU | 23.8 nM | 7.18 nM |  |  |
| UCGAUGCUAGGAUAUACUUAUAAAACUACUGUAGAGUCUUCACAUGAGGAUCACCCAUGUAGAAGGAGCAUCUA |  |  | 20 nM | 16 nM |
| AUAUUAAUAGUAAGGAUAUGCGUGUAUGUAGUUAUGCAGAAGGUACAUGAGGAUCACCCAUGUAUUAAUGUGUA |  |  | 14.2 nM | 15.4 nM |
| CCCUCGCGAGGAUAUGCAUCCUCCCUCAUUUCUUUCACUACACAUGAGGAUCACCCAUGUAGAAGGCGCUCUCC |  |  | 49.9 nM | 38.6 nM |
| UUCAGCUCGUCAGGAUAUACGUCACUGCUUCGGCAGUGUGGUAAGAUCACAUGAGGAUCACCCAUGUAGAAGGGACGAGCUGAC |  |  | 13.5 nM | 252 nM |
| AGGAAGUAAGGAUAUGCUGCUCGUCACUUGCGUGAUGAGUAGCAGAAGGUACAUGAGGAUCACCCAUGUAAAAA |  |  | 23.7 nM | 18.5 nM |
| GUCAUCGCAUGAGGAUAUGCUCGGGUUUCCCGAGCAGAAGGCAUGUCAUAAGACAUGAGGAUCACCCAUGUAGUUAAGAUUGUA | 192 nM | 12.5 nM |  |  |
| AAAAAGUCAGGAUAUCGUAGAAAAAUAUAAAUAAGAAAGUACGAGAAGGGACAUGAGGAUCACCCAUGUAAAAA |  |  | 33.1 nM | 36.9 nM |
| ACGCCUCCUGUUAGGAUAUGCAUCGGGCUUCCGCAGCAGAAGGAACAUGAGGAUCACCCAUGUCAAAUAAAAUC |  |  | 15.3 nM | 94.4 nM |

| Sequence | apparent Kd [1] | apparent Kd [2] | apparent Kd [3] | apparent Kd [4] |
| --- | --- | --- | --- | --- |
| GGCAUACAUGAGGAUCACCCAUGUUCAACCUAGAUAGGAUAUGGGCCUCUUGUAUUAGGCCCAGAAGGAUCUGUAA | 103 nM | 29.6 nM |  |  |
| UUAUUUAUGUAAGGAUAUCGAUGAUAUACGCAUCCGACAUGAGGAUCACCCAUGUUUUAUUUUGUCGAGAAGGUACAUUGUCGG | 57.8 nM | 57.1 nM |  |  |
| UUAAAUCAUGUAGGAUAUGCAUGGCGAAGCUACGCAGAAGGACAUGAGGAUCACCCAUGUGCUAGCGUCUGAGUACAGAUGCAA |  |  | 39.3 nM | 259 nM |
| GCAGGUUAAGUCAGGAUAUACCUAUGGAUACAUAGGUAGAAGGGACAUGAGGAUCACCCAUGUGUCUCGCCUGC |  |  | 87.8 nM | 148 nM |
| AAAGCGUGAGGAUAUGAGGCGCCGGGCCGGUUGGUGCGGAUUCAGAAGGCACAUGAGGAUCACCCAUGUCGGUA |  |  | 41.1 nM | 96 nM |
| UAUAUGUCAGGAUAUUAGUUGUGGACGAAUUUCACUUCUGCUGAGAAGGGACAUGAGGAUCACCCAUGUUCCUC |  |  | 15.4 nM | 16 nM |
| AUGCCUUAUGUAGGAUAUGCAUAGCGUUGCUAUGCAGAAGGACAUGAGGAUCACCCAUGUAUGUUAUCAUUACAUAUCUGGCAU |  |  | 27.6 nM | 271 nM |
| GAAAACGCAGAGGAUAUUCCAGAUCUAAGCUGCGAAGAAGGCUGCACAUGAGGAUCACCCAUGUGGUCUUUAAA |  |  | 18.8 nM | 116 nM |
| CCCUAAUAUCGAGGAUAUGUCUAGACACAUGAGGAUCACCCAUGUAUGUGUAUAGAAGGCGAUAUUAACAGCAUGUUACAUGGG | 315 nM | 101 nM |  |  |
| UUUUAACAUGAGGAUCACCCAUGUGAGGAUAUCGAAAUUUAUAUUAAUAUUAUUAAAACGAGAAGGCACAUUUU |  |  | 63.1 nM | 82.8 nM |
| UUUUUUUUAUGAGGAUAUAUUUUACAUACAAAACAUGAGGAUCACCCAUGUGUUGUCCCAUGUUUAUAGAAGGCAUUUUUUUUU | 418 nM | 598 nM |  |  |
| AAUUGACACGUAGGAUAUCGCUCUAUUUUAACACGAGAAGGACGUACAUGAGGAUCACCCAUGUUUAAUGGUGUAGAUAAGUUG |  |  | 105 nM | 228 nM |
| AAGCUGCGCCAGAAGGGACCGACAUGAGGAUCACCCAUGUCCACAAGAGUCAGGAUAUGGCGUGGAGGCUCGUUCAAGUCCAGG | 13.5 nM | 5.73 nM |  |  |
| UCAUUAUAAAUCCAUCAUAACUACAUGAGGAUCACCCAUGUGCAGGAUAUCGAUUAUUUUACUAACGAGAAGGGCAAAUACAGA |  |  | 37.5 nM | 72.4 nM |
| GCAGUAAAUAAAUGCACAUGAGGAUCACCCAUGUGGGAGGCACAGGAUAUCGUAUCAUAGUGGUACGAGAAGGGUGAUAAUCUC | 425 nM | 84.4 nM |  |  |
| GUAAAUCAUGUAGGAUAUGCAUGGCGAAGCUACGCAGAAGGACAUGAGGAUCACCCAUGUUAUAGCUACCCGUUACGGUGGCAA |  |  | 100 nM | 236 nM |
| UUGAUUAUACAAGGAUAUCAAUUGUAUACAAGUCUUACAUGAGGAUCACCCAUGUUAAAUUUUUUUGAGAAGGUGUAUUGUCAG | 40.2 nM | 24 nM |  |  |
| GGUGCGUAUGUGAGGAUAUGCUGGUCCUUGGCUCAGCAGAAGGCACAUGAGGAUCACCCAUGUGGUGUCGUACC |  |  | 333 nM | 21.8 nM |
